Here are results for four compounds from ChEMBL document CHEMBL3616437, “Thiazole compounds with activity against Cryptococcus gattii and Cryptococcus neoformans in vitro” (Eur J Med Chem, 2015).

Test [1] deals with Cryptococcus neoformans. The test can be described thus: Antifungal activity against Cryptococcus neoformans F10 assessed as reduction in cell viability at 1.9 uM after 6 to 72 hrs by MTT assay. It is filed as functional. On the technique in general: Tetrazolium dyes change colour on reduction, which living cells bring about.
Test [2] has as its system Cryptococcus neoformans. The test can be described thus: Antifungal activity against Cryptococcus neoformans VM-MCMMPI assessed as reduction in cell viability at 1.9 uM after 6 to 72 hrs by MTT assay. Format: functional.
Test [3] has as its system Cryptococcus neoformans. The test can be described thus: Antifungal activity against Cryptococcus neoformans 27JF assessed as reduction in cell viability at 1.9 uM after 6 to 72 hrs by MTT assay. It is filed as functional.
In test [4] the test system is Cryptococcus neoformans. Kind of test: Antifungal activity against Cryptococcus neoformans ATCC 28957 assessed as reduction in cell viability at 1.9 uM after 6 to 72 hrs by MTT assay. It is filed as functional.
Test [5] relates to Cryptococcus neoformans. The test can be described thus: Antifungal activity against Cryptococcus neoformans ATCC 24067 assessed as reduction in cell viability at 1.9 uM after 6 to 72 hrs by MTT assay. It is filed as functional.
The test system of test [6] is Cryptococcus gattii species complex. The test can be described thus: Antifungal activity against Cryptococcus gattii ATCC 24065 assessed as reduction in cell viability at 0.12 uM after 6 to 72 hrs by MTT assay.
The test system is the same in test [7]. The test can be described thus: Antifungal activity against Cryptococcus gattii 1913ER assessed as reduction in cell viability at 0.12 uM after 6 to 72 hrs by MTT assay. It is filed as functional, Cryptococcus bacillisporus.
For test [8], the system named is Cryptococcus neoformans. Kind of test: Antifungal activity against Cryptococcus neoformans WP assessed as reduction in cell viability at 0.12 uM after 6 to 72 hrs by MTT assay. It is filed as functional.
Test [9] relates to Cryptococcus neoformans. Kind of test: Antifungal activity against Cryptococcus neoformans ATCC 28957 assessed as reduction in cell viability at 0.12 uM after 6 to 72 hrs by MTT assay. Format: functional.
Test [10] has as its system Cryptococcus neoformans. The test can be described thus: Antifungal activity against Cryptococcus neoformans 96806 assessed as reduction in cell viability at 0.12 uM after 6 to 72 hrs by MTT assay. Format: functional.
Test [11] deals with Cryptococcus neoformans. Kind of test: Antifungal activity against Cryptococcus neoformans F10 assessed as reduction in cell viability at 0.12 uM after 6 to 72 hrs by MTT assay. It is filed as functional.
Test [12] concerns Cryptococcus gattii species complex. Kind of test: Antifungal activity against Cryptococcus gattii L24/01 assessed as reduction in cell viability at 0.12 uM after 6 to 72 hrs by MTT assay. Format: functional, Cryptococcus bacillisporus.
For test [13] the test system is unchanged. Kind of test: Antifungal activity against Cryptococcus gattii ICB181 assessed as reduction in cell viability at 0.12 uM after 6 to 72 hrs by MTT assay. Format: functional, Cryptococcus bacillisporus.
Test [14] has the same test system. The test can be described thus: Antifungal activity against Cryptococcus gattii 547/OTTI-97-PI-10 assessed as reduction in cell viability at 0.12 uM after 6 to 72 hrs by MTT assay. Format: functional, Cryptococcus bacillisporus.
In test [15] the test system is Cryptococcus neoformans. Kind of test: Post-antifungal activity against Cryptococcus neoformans CN31 assessed as organism required time to achieve cell population of 10^4 cells/ml at 0.05 uM treated for 1 hr by MTT assay. It is filed as functional.
Test [16] concerns Cryptococcus neoformans. Kind of test: Antifungal activity against Cryptococcus neoformans VM-MCMMPI assessed as reduction in cell viability at 26 uM after 6 to 72 hrs by MTT assay. It is filed as functional. The procedure, abridged: (§1)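 Time-kill setup: colonies from two 48 h, 35°C SDA passages were suspended in saline to 70% transmittance at 530 nm. They were then diluted to 1-5 x10^3 cells/mL in RPMI with L-glutamine buffered to pH 7.0 with 0.165 M MOPS. Plates were incubated at 35°C for 0-72 h, then MTT (5.0 mg/mL) was added for 3 h. After isopropanol, absorbance was read at 490 nm. Drug-free controls were included, results were confirmed by SDA colony counts, and assays were run in triplicate.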

The subject of test [17] is Cryptococcus gattii species complex. Kind of test: Antifungal activity against Cryptococcus gattii ICB181 assessed as reduction in cell viability at 26 uM after 6 to 72 hrs by MTT assay. It is filed as functional, Cryptococcus bacillisporus. The procedure, abridged: as §1
Test [18] shares this test system. Kind of test: Antifungal activity against Cryptococcus gattii 135L/03 assessed as reduction in cell viability at 26 uM after 6 to 72 hrs by MTT assay. It is filed as functional, Cryptococcus bacillisporus. The procedure, abridged:
as §1

Test [19] deals with Cryptococcus neoformans. Kind of test: Antifungal activity against Cryptococcus neoformans F10 assessed as reduction in cell viability at 26 uM after 6 to 72 hrs by MTT assay. It is filed as functional. The gist of the method: as §1
For test [20], the system named is Cryptococcus gattii species complex. The test can be described thus: Antifungal activity against Cryptococcus gattii 196L/03 assessed as reduction in cell viability at 26 uM after 6 to 72 hrs by MTT assay. It is filed as functional, Cryptococcus bacillisporus. The procedure, abridged: as §1
The subject of test [21] is Cryptococcus bacillisporus. Kind of test: Antifungal activity against Cryptococcus gattii ATCC 32608 assessed as reduction in cell viability at 26 uM after 6 to 72 hrs by MTT assay. Format: functional. The gist of the method:
as §1

For test [22], the system named is Cryptococcus neoformans. The test can be described thus: Antifungal activity against Cryptococcus neoformans 27JF assessed as reduction in cell viability at 0.9 uM after 6 to 72 hrs by MTT assay. Format: functional.
Test [23] has as its system Cryptococcus neoformans. The test can be described thus: Antifungal activity against Cryptococcus neoformans 96806 assessed as reduction in cell viability at 0.9 uM after 6 to 72 hrs by MTT assay. Format: functional.
Test [24] deals with Cryptococcus neoformans. The test can be described thus: Antifungal activity against Cryptococcus neoformans ATCC 62066 assessed as reduction in cell viability at 0.9 uM after 6 to 72 hrs by MTT assay. It is filed as functional.
For test [25], the system named is Cryptococcus neoformans. Kind of test: Antifungal activity against Cryptococcus neoformans 28JF assessed as reduction in cell viability at 0.9 uM after 6 to 72 hrs by MTT assay. It is filed as functional.
The subject of test [26] is Cryptococcus gattii species complex. The test can be described thus: Post-antifungal activity against Cryptococcus gattii L27/01 assessed as organism required time to achieve cell population of 10^4 cells/ml at 0.45 uM treated for 1 hr by MTT assay. Format: functional, Cryptococcus bacillisporus.
For test [27] the test system is unchanged. Kind of test: Post-antifungal activity against Cryptococcus gattii L27/01 assessed as organism required time to achieve cell population of 10^4 cells/ml at 0.45 uM treated for 1 hr by MTT assay in presence of 0.11 uM amphotericin B. It is filed as functional, Cryptococcus bacillisporus.
Test [28] deals with Cryptococcus neoformans. Kind of test: Antifungal activity against Cryptococcus neoformans ATCC 24067 assessed as reduction in cell viability at 0.9 uM after 6 to 72 hrs by MTT assay. Format: functional.
Test [29] relates to Cryptococcus neoformans. Kind of test: Antifungal activity against Cryptococcus neoformans 5396 assessed as reduction in cell viability at 0.9 uM after 6 to 72 hrs by MTT assay. It is filed as functional.
Test [30] has as its system Cryptococcus neoformans. Kind of test: Post-antifungal activity against Cryptococcus neoformans CN31 assessed as organism required time to achieve cell population of 10^4 cells/ml at 0.9 uM treated for 1 hr by MTT assay in presence of 0.05 uM amphotericin B. Format: functional.

For `C(=N\Nc1nc(-c2ccccc2)cs1)/C1CCCCC1`, the Activity in test [1], in test [2], in test [3], in test [4] and in test [5] was 90% in each case.

As for `C[C@@H]1[C@H](O)[C@@H](C)/C=C/C=C/C=C/C=C/C=C/C=C/C=C/[C@H](O[C@@H]2O[C@H](C)[C@@H](O)[C@H](N)[C@@H]2O)C[C@@H]2O[C@](O)(C[C@@H](O)C[C@@H](O)[C@H](O)CC[C@@H](O)C[C@@H](O)CC(=O)O[C@H]1C)C[C@H](O)[C@H]2C(=O)O` [AMPHOTERICIN B], the Activity in test [6], in [7], in [8], in [9], in test [10] and in test [11] was 90% each time. Besides, the Activity in test [12], in test [13] and in test [14] was 90% in each case. Besides, in test [15], the Time is 2.75 h.

With `OC(Cn1cncn1)(Cn1cncn1)c1ccc(F)cc1F` [FLUCONAZOLE], the Activity in test [16], in test [17], in test [18], in test [19], in [20] and in [21] was 80% each time.

Consider `COc1ccc(-c2csc(N/N=C(\C)CCO)n2)cc1`, for which the Activity in [22], in test [23], in [24], in test [25], in [28] and in [29] was 90% each time. The figures for the Time in [26], in test [27] and in test [30] were 1.7 h, 2.15 h and 2.1 h, respectively.
